The full list was thinned out, with hits kept by preference.
XBP1 UPR activ – activators of adaptive XBP1 UPR arm, primary screen, cell-based, CHO-XBP1 luciferase reporter, luminescence, uHTS; IRE1-XBP1 UPR activation; percent of tunicamycin response, DMSO as zero; activation, % at 20 µM; 330,000 compounds, 0.33% hits;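 active = versus positive control, 20 µM dose yields 30% or more activation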
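Test system: CHO-XBP1 luciferase reporter cells | Buffer or medium: Serum-containing F12 medium, 10% FBS | Schedule: 6 h compound exposure at 37 °C, 5% CO2 | Detection: Steady-Glo luciferase glow luminescence, 10 min after reagent addition | Read-out basis: Activation, % of tunicamycin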
697 NFkB inh – inhibitors of PMA/ionomycin-induced NF-kB reporter, 697 cells, primary screen, B-cell NF-kB inhibitor project, cell-based, luminescence, uHTS; 697 B-cell NF-kB luciferase reporter, 16 h; inhibition, % at 4 µM; 330,000 compounds, 0.33% hits; in the data active = inhibition above about 35%
Jurkat NFkB inh – inhibitors of induced NF-kB luciferase reporter, primary screen, TCR NF-kB activation inhibitor project, cell-based, luminescence, uHTS; Jurkat, PMA/ionomycin-induced NF-kB luciferase reporter; 330,000 compounds, 0.53% hits; inhibition, % at 4 µM; in the data active = inhibition above about 50%
UPR CHOP act – activators of apoptotic CHOP UPR arm, primary screen, cell-based, CHO-CHOP luciferase reporter, luminescence, uHTS | UPR activation; percent of tunicamycin response over DMSO baseline | activation, % at 10 µM | 330,000 compounds, 0.34% hits | AID 449763, 2010;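 active = at 10 µM dose, activation of 40% or more, normalized to positive control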
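Assay system: CHO-CHOP cells, stable luciferase reporter of PERK-eIF2a-CHOP signalling / Buffer or medium: F12 plus 10% serum / Compound dosing: one dose, 10 µM in 0.5% DMSO / Times: 6 h compound treatment, 37 °C / Technique: luciferase luminescence / Read-out: % reporter activation, DMSO baseline versus tunicamycin full activation / Benchmarks: tunicamycin and DMSO controls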
CHOP inhibitor – inhibitors of CHOP promoter induction, primary screen, cell-based, unfolded protein response, luciferase reporter. CHO-K1 CHOP-promoter luciferase, tunicamycin-induced, 15-18 h. inhibition, % at 10 µM. 220,000 compounds, 3.8% hits. AID 2732, 2010;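 active = compounds that reduced the stress-induced luciferase reporter signal by more than about 70% of percent inhibition, limit read from the data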
CHOP inh conf – retest of CHOP induction inhibitors, confirmation, cell-based; 2,100 compounds, 45% hits; inhibition, % at 10 µM; CHO-CHOP promoter luciferase reporter, tunicamycin-induced, luminescence; shares compounds with CHOP inhibitor;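 active = mean of three repeat readings of reporter signal inhibition above a set limit, cut at about 70% in these data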
Hits are given with their value; . = inactive; / = not tested or not shown.

SMILES | XBP1 UPR activ | 697 NFkB inh | Jurkat NFkB inh | UPR CHOP act | CHOP inhibitor | CHOP inh conf
COc1ccc(CN(C)C2c3ccccc3-c3ccccc32)cc1 | . | . | . | . | 106 | .
O=C(Nc1ccccc1Cl)c1ccccc1Oc1ccc(C(F)(F)F)cc1[N+](=O)[O-] | . | . | . | . | 105 | 81
Cc1ccc(CNCC(O)(c2ccccc2)c2ccc(Cl)cc2)cc1 (centres undefined) | / | / | / | / | 99 | 135
CCOC(=O)C1(CCc2ccccc2)CCN(C(=O)Cc2nonc2C)CC1 | . | . | . | . | 103 | .
COC(=O)c1cc(S(=O)(=O)N2CCOCC2)ccc1Sc1ccccc1N | . | . | . | . | . | /
CCOC(=O)/C(=C/c1ccc(OC(=O)c2ccccc2)cc1)C(C)=O | . | . | . | . | 101 | .
CCCC(=O)NC(Nc1cc(C(F)(F)F)ccc1Cl)C(Cl)(Cl)Cl (centres undefined) | . | . | . | . | 97 | .
Fc1ccc(NCc2nnc(SCc3nnc(-c4ccccc4)o3)n2CC2CCCO2)cc1 (centres undefined) | . | . | . | . | . | /
COc1ccc(OC)c(/C=N/NC(=O)CSc2cc(C)nc3c(OC)cccc23)c1 | . | . | . | . | 105 | .
COc1ccc(N/N=C(\C=N\O)C(=O)c2ccc(OC)cc2)cc1 | . | . | . | . | / | 73
CC(C)C(=O)NC(=S)Nc1ccc(S(=O)(=O)N2CCN(C)CC2)cc1 | . | . | . | . | . | /
CCOc1ccc2nc(NCCNC(=O)Nc3cccc(C)c3)c(C#N)cc2c1 | . | . | . | . | 103 | .
CCCOc1ccc(N2C(=O)CC(SC(=NC)Nc3ccc(F)cc3)C2=O)cc1 (centres undefined) | . | . | . | . | 100 | 100
CC(C)COc1ccc(C(=O)Nc2ccc(NC(=O)c3ccco3)c(Cl)c2)cc1 | . | . | . | . | 101 | .
Cc1cc(C)nc(-n2cc(C(=O)c3cc(F)ccc3O)cn2)n1 | . | . | . | . | 97 | .
CCOC(=O)c1ccc(-c2ccc(/C=C(\C#N)C(=O)NCc3cccs3)o2)cc1 | / | / | / | / | 105 | .
CCC1CCCCN1c1nc(-c2ccncc2)nc2ccccc12 (centres undefined) | . | . | . | . | 99 | .
COc1ccc(CCNC(=O)C2CCCN(S(C)(=O)=O)C2)cc1 (centres undefined) | . | . | . | . | / | /
Cc1nc2scc(C)n2c(=O)c1S(=O)(=O)Nc1ccc(OC(F)(F)F)cc1 | . | . | . | . | / | /
OCCNc1nc(-c2ccccc2)c2cc(Cl)ccc2n1 | . | . | . | . | . | /
Clc1ccc(CNc2ccccc2NCc2ccc(Cl)nc2)cn1 | . | . | . | . | . | /
Cc1cc(C)n(-c2nc(Nc3ccccc3C)nc(-n3nc(C)cc3C)n2)n1 | . | . | . | . | 99 | .
COc1cc(C)ccc1OCCCOc1ccccc1Cl | . | . | . | . | . | /
COc1cccc(/C=N\NC(=O)c2ccc(Cn3cc(Br)c([N+](=O)[O-])n3)o2)c1O | . | . | . | . | 97 | .
CO/N=C/c1ccc(N2CCCC2)c([N+](=O)[O-])c1 | . | . | . | . | . | /
SMILES | XBP1 UPR activ | 697 NFkB inh | Jurkat NFkB inh | UPR CHOP act | CHOP inhibitor | CHOP inh conf
FC(F)(F)c1cccc(CN2CCC(c3cc(-c4cccs4)n[nH]3)CC2)c1 | . | . | . | . | 104 | 94
C=CCn1c(CNC(=O)c2ccccc2F)nnc1SCC(=O)N1CCOCC1 | . | . | . | . | / | /
COc1cc(OC)cc(C(=O)N2CCN(C(=O)c3cccs3)CC2)c1 | . | . | . | . | / | /
COC(=O)c1cc2cc(NS(=O)(=O)c3ccc(C)cc3)ccc2s1 | . | . | . | . | 103 | .
O=C(Nc1ccccc1)c1sc(Cl)nc1-c1ccccc1 | . | . | . | . | . | /
N/C(=N/O)c1ccccc1N1CCC(Cc2ccccc2)CC1 | . | . | . | . | . | /
O=C(CN1C(=O)S/C(=C\c2ccccc2)C1=O)NNC(=O)c1ccccc1O | . | . | . | . | . | /
COc1ccccc1CNC(=O)c1cn(C)c2ccc(S(=O)(=O)N3CCCC3)cc2c1=O | . | . | . | . | 106 | .
COc1ccc(N2CCN(c3oc(COc4ccccc4)nc3C#N)CC2)cc1 | . | . | . | . | . | /
Nc1cc(-c2ccc(Cl)cc2)nn1S(=O)(=O)c1ccc(Cl)cc1 | . | . | . | . | 108 | .
O=C1CC(c2ccco2)CC(O)=C1C=Nc1ccccc1-c1ccccc1 (centres undefined) | . | . | . | . | 104 | 95
O=C(NCc1ccccn1)C1Nc2ccc(C(F)(F)F)cc2C2C=CCC12 (centres undefined) | . | . | . | . | / | /
Cc1cc2cc(C=C(C#N)C#N)c(Cl)nc2cc1C | . | . | . | . | 97 | .
COc1ccc(/C=C2/SC(=O)N(CC(=O)NCCC(C)C)C2=O)cc1OC | . | . | . | . | 100 | .
CN(C)c1ccc(/C=C2\C(=N)N3C(=NC2=O)Sc2cc(S(C)(=O)=O)ccc23)cc1 | 136 | . | . | . | 104 | .
O=C(NCCOc1ccc(F)cc1)C1CCC(=O)N(CC2CCCCC2)C1 (centres undefined) | . | . | . | . | / | /
C=CCc1cccc(CNn2cnnc2)c1O | . | . | . | . | / | /
Cc1ccc(Nc2ncnc(N)n2)cc1C | . | . | . | . | . | /
CCOC(=O)c1c(C)[nH]c(O)c1C=Nc1ccc(Cl)cc1 | . | . | . | . | 103 | 110
Cc1ccc(C)c(OCCC(=O)Nc2ccc(S(=O)(=O)N3CCCC3)cc2)c1 | . | . | . | . | / | /
COC(=O)[C@]1(C)N[C@H](CN(C)C(=O)c2ccc(C)cc2)[C@@H]2C(=O)N(C)C(=O)[C@@H]21 | . | . | . | . | / | /
FC(F)(F)c1cccc(NC(=S)NC(c2ccccc2)c2ccccc2)c1 | / | / | / | / | 103 | 75
O=S(=O)(c1ccc(Cl)cc1)c1cnc(-c2cccnc2)nc1-c1ccccc1 | . | . | . | . | 99 | .
O=C(/C=C/Nc1ccc(S(=O)(=O)Nc2ncccn2)cc1)c1ccc(Cl)c(Cl)c1 | . | . | . | . | 102 | .
CCn1c(/C=C/c2cccc([N+](=O)[O-])c2)nc2ccccc2c1=O | . | . | . | . | . | /
CCCCNS(=O)(=O)c1ccc2nc(-c3cccnc3)cc(C(=O)NC3CCCC3)c2c1 | . | . | . | . | 102 | 107
Cc1ccc(-c2nc(CSCC(=O)NCC3CCCO3)c(C)o2)cc1 (centres undefined) | . | . | . | . | / | /
Cc1ccc2c(c1C)OC(=O)CC2c1ccccc1 (centres undefined) | . | . | . | . | / | /
Cc1ccc(CC(=O)Nc2nnc(-c3ccc(F)cc3)o2)c(C)c1 | . | . | . | . | / | /

Bioassay records: PubChem BioAssay, several laboratories
